Tests used:
[1] = Liver microsome stability, mouse; format: in vitro ADME; details: mouse liver microsomes; well-stirred model
[2] = Hepatocyte stability, rat; format: in vitro ADME; details: rat hepatocytes; well-stirred model
[3] = Liver microsome stability, human; format: in vitro ADME; details: human liver microsomes; well-stirred model
[4] = Liver microsome stability, dog; format: in vitro ADME; details: dog liver microsomes; well-stirred model
[5] = Hepatocyte stability, dog; format: in vitro ADME; details: dog hepatocytes; well-stirred model
Outline: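 Dog hepatocytes. Intrinsic clearance (CLint) was scaled to blood clearance with the well-stirred liver model: CLb = QH×CLint/(QH + CLint). Dog liver blood flow (QH) was 2.1 L h⁻¹ kg⁻¹.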

[6] = Caco-2 permeability assay; format: in vitro ADME; details: human
[7] = Liver microsome stability, monkey; format: in vitro ADME; details: monkey liver microsomes; well-stirred model
[8] = Liver microsome stability, rat; format: in vitro ADME; details: rat liver microsomes; well-stirred model
[9] = Hepatocyte stability, human; format: in vitro ADME; details: human hepatocytes; well-stirred model
Outline: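 Human hepatocytes. Intrinsic clearance (CLint) was converted to blood clearance with the well-stirred hepatic model: CLb = QH×CLint/(QH + CLint). Human liver blood flow (QH) was 1.32 L h⁻¹ kg⁻¹.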

[10] = Hepatocyte stability, monkey; format: in vitro ADME; details: monkey hepatocytes; well-stirred model
[11] = In vivo pharmacokinetics, rat; details: male Wistar rat, 0.6 mg kg^−1 p.o.; Cmax,p.o./dose p.o.
[12] = In vivo pharmacokinetics, dog; details: female Beagle dog, 0.2 mg kg^−1 p.o.; Cmax,p.o./dose p.o.

| SMILES | LM stability CL b,LM [1] [mL/min/kg] | Hep stability CL b,Hep [2] [mL/min/kg] | LM stability CL b,LM [3] [mL/min/kg] | LM stability CL b,LM [4] | Hep stability CL b,Hep [5] [mL/min/kg] | other results |
| --- | --- | --- | --- | --- | --- | --- |
| Cc1c(NC(=O)c2cc(C(F)(F)F)nc3ccc(Br)cc23)c(C(F)(F)F)nn1Cc1ccc(F)cc1 [Compound 12] | 36.7 | 43.3 | – | – | – | – |
| Cc1ccc2nc(C)cc(C(=O)Nc3c(C)nn(Cc4ccc(F)cc4)c3C)c2c1 [Compound 2] | 66.7 | 61.7 | 20 | – | – | – |
| Cc1ccc2nc(C(N)=O)cc(C(=O)Nc3c(C(F)(F)F)nn(Cc4ccc(C#N)cc4)c3C)c2c1 [Compound 17] | 38.3 | 33.3 | – | – | – | – |
| Cc1c(NC(=O)c2cc(C(N)=O)nc3ccccc23)c(C(F)(F)F)nn1Cc1ccc(C#N)cc1 [Compound 13] | 23.3 | 30 | 3.5 | 1 mL/min/kg | 1.83 | Papp A→B at 2 h, 2 µM [6]: 7.4 ×10⁻⁶ cm/s |
| Cc1c(NC(=O)c2cc(C(N)=O)nc3cc(F)ccc23)c(C(C)C)nn1Cc1ccc(C#N)cc1 [Compound 43] | – | – | 14.5 | – | – | – |
| Cc1c(NC(=O)c2cc(C(N)=O)nc3cc(F)ccc23)c(C(F)(F)F)nn1Cc1ccc(C#N)cc1 [Compound 19, N ^4 ‐[1‐(4‐Cyanobenzyl)‐5‐methyl‐3‐(trifluoromethyl)‐1H‐pyrazol‐4‐yl]‐7‐fluoroquinoline‐2,4‐dicarboxamide] | – | – | 5.33 | stable | 3.33 | LM stability CL b,LM [7]: 12.7 mL/min/kg; Hep stability CL b,Hep [9]: 6.17 mL/min/kg; C max,norm,p.o. [11]: 0.33 kg L ^−1; C max,norm,p.o. [12]: 0.93 kg L ^−1 |

More lines, main results first:

| LM stability CL b,LM [1] [mL/min/kg] | Hep stability CL b,Hep [2] [mL/min/kg] | LM stability CL b,LM [3] [mL/min/kg] | LM stability CL b,LM [4] | Hep stability CL b,Hep [5] [mL/min/kg] | SMILES | other results |
| --- | --- | --- | --- | --- | --- | --- |
| – | 20 | 8.83 | – | – | Cc1c(NC(=O)c2cc(C(N)=O)nc3cc(F)ccc23)c(C(F)(F)F)nn1Cc1cnc(C#N)cn1 [Compound 57] | – |
| 6 | 0.67 | 3.17 | 0.017 mL/min/kg | 0.017 | Cc1c(NC(=O)c2cc(C(N)=O)nc3cc(F)ccc23)c(C(F)(F)F)nn1Cc1ccc(C#N)cn1 [Compound 54] | LM stability CL b,LM [7]: 6.67 mL/min/kg; LM stability CL b,LM [8]: 6.17 mL/min/kg; Hep stability CL b,Hep [9]: 0.5 mL/min/kg; Hep stability CL b,Hep [10]: 5.33 mL/min/kg |
| – | 14.8 | 3.67 | – | – | Cc1c(NC(=O)c2cc(C(N)=O)nc3cc(F)ccc23)c(C(F)(F)F)nn1Cc1ncc(C#N)cn1 [Compound 58] | – |
